In ChEMBL document CHEMBL1806443, “Novel imidazo[4,5-b]pyridine and triaza-benzo[c]fluorene derivatives: synthesis, antiproliferative activity and DNA binding studies” (Eur J Med Chem, 2011):
Activity calls are given as the source filed them. The rule behind the calls is not given here.

How the values were obtained:
WI-38 [1] = test: Antiproliferative activity against human WI38 cells after 72 hrs by MTT assay; assay type: cell-based; conditions: Homo sapiens, WI-38, 72 h
In short: (§1)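 Monolayer cells in DMEM with 10% FBS, 2 mM L-glutamine, penicillin and streptomycin at 37 °C, 5% CO2. Seeded at 3000-6000 cells/well by doubling time on day 0. Five 10-fold dilutions (0.01–100 µM) were added and incubated 72 h. MTT read-out, converted to percentage growth. IC50 by linear regression between bracketing concentrations. Quadruplicate points, three independent experiments, ANOVA/Tukey p<0.05.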

MIA PaCa-2 [2] = test: Antiproliferative activity against human MIAPaCa2 cells after 72 hrs by MTT assay; assay type: functional, cell-based; conditions: Homo sapiens, MIA PaCa-2, 72 h; in short: as §1
SW-620 [3] = test: Antiproliferative activity against human SW620 cells after 72 hrs by MTT assay; assay type: functional, cell-based; conditions: Homo sapiens, SW-620, 72 h; in short: as §1
HEp-2 [4] = test: Antiproliferative activity against human Hep2 cells after 72 hrs by MTT assay; assay type: functional, cell-based; conditions: Homo sapiens, HEp-2, 72 h; in short: as §1
SK-BR-3 [5] = test: Antiproliferative activity against human SKBR3 cells after 72 hrs by MTT assay; assay type: functional, cell-based; conditions: Homo sapiens, SK-BR-3, 72 h; in short: as §1
MCF7 [6] = test: Antiproliferative activity against human MCF7 cells after 72 hrs by MTT assay; assay type: functional, cell-based; conditions: Homo sapiens, MCF7, 72 h; in short: as §1
HeLa [7] = test: Antiproliferative activity against human HeLa cells after 72 hrs by MTT assay; assay type: functional, cell-based; conditions: Homo sapiens, HeLa, 72 h; in short: as §1
WI-38 [8] = test: Cytostatic activity against human WI38 cells at 1 to 10 uM after 72 hrs by MTT assay; assay type: ADME, cell-based; conditions: wi-38, 72 h
In short: (§2)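 Monolayers in DMEM with 10% FBS, 2 mM L-glutamine, penicillin and streptomycin (37 °C, 5% CO2) were seeded at 3000–6000 cells/well on day 0. Five 10-fold dilutions (0.01–100 µM) were added, followed by 72-h incubation and MTT read-out. Absorbances were converted to percentage growth by the NIH formulae. Each point was run in quadruplicate in three experiments; ANOVA with Tukey test.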

SW-620 [9] = test: Cytostatic activity against human SW620 cells at 1 to 10 uM after 72 hrs by MTT assay; assay type: functional, cell-based; in short: as §2
MIA PaCa-2 [10] = test: Cytostatic activity against human MIAPaCa2 cells at 1 to 10 uM after 72 hrs by MTT assay; assay type: functional, cell-based; in short: as §2
SK-BR-3 [11] = test: Cytostatic activity against human SKBR3 cells at 1 to 10 uM after 72 hrs by MTT assay; assay type: functional, cell-based; in short: as §2
HEp-2 [12] = test: Cytostatic activity against human Hep2 cells at 1 to 10 uM after 72 hrs by MTT assay; assay type: functional, cell-based; in short: as §2
MCF7 [13] = test: Cytostatic activity against human MCF7 cells at 1 to 10 uM after 72 hrs by MTT assay; assay type: functional, cell-based; in short: as §2
HeLa [14] = test: Cytostatic activity against human HeLa cells at 1 to 10 uM after 72 hrs by MTT assay; assay type: functional, cell-based; in short: as §2
Nucleic Acid [15] = test: Binding affinity to calf thymus DNA assessed as change in melting temperature at compound to polynucleotide ratio of 0.5 by UV-VIS spectroscopic analysis; assay type: nucleic-acid assay; conditions: Bos taurus
In short: (§3)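 ct-DNA alone or with compound at set r = [compound]/[polynucleotide], in cacodylate buffer pH 7.0, I = 0.05 mol dm^-3. Absorbance at 260 nm followed against temperature, ligand absorbance subtracted, curves normalized. Tm is the transition midpoint, from the first-derivative maximum or by tangent method. ΔTm = Tm(complex) − Tm(free DNA), mean of ≥2 runs, error ±0.5 °C.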

Nucleic Acid [16] = test: Binding affinity to calf thymus DNA assessed as change in melting temperature at compound to polynucleotide ratio of 0.3 by UV-VIS spectroscopic analysis; assay type: nucleic-acid assay; conditions: Bos taurus; in short: as §3
Nucleic Acid [17] = test: Binding affinity to calf thymus DNA assessed as change in melting temperature at compound to polynucleotide ratio of 0.2 by UV-VIS spectroscopic analysis; assay type: nucleic-acid assay; conditions: Bos taurus; in short: as §3
Nucleic Acid [18] = test: Binding affinity to calf thymus DNA assessed as change in melting temperature at compound to polynucleotide ratio of 0.1 by UV-VIS spectroscopic analysis; assay type: nucleic-acid assay; conditions: Bos taurus; in short: as §3
Nucleic Acid [19] = test: Binding affinity to calf thymus DNA assessed as appearance of weak positive CD band at compound to DNA ratio of > 0.3 and 350 to 400 nm wavelength by circular dichroism spectroscopy; assay type: nucleic-acid assay; conditions: Bos taurus
In short: (§4)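 CD spectra of ct-DNA (1.0 × 10^-5 mol dm^-3, as phosphate) titrated with compound at 25 °C. Sodium cacodylate buffer pH 7.0, I = 0.05 mol dm^-3, 1 cm quartz cuvette. DNA band (~274–275 nm) and induced bands above 300 nm followed versus r = [compound]/[ct-DNA].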

Nucleic Acid [20] = test: Binding affinity to calf thymus DNA assessed as fluorescence quenching at compound to DNA ratio of 0.20 by fluorimetric titrations; assay type: nucleic-acid assay; conditions: Bos taurus
In short: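 Fluorimetric titration: portions of ct-DNA (sonicated, filtered, concentration as phosphate) added to compound in cacodylate buffer pH 7.0, I = 0.05 mol dm^-3. Emission 350–600 nm, sample absorbance <0.05 at excitation, mostly DNA excess (r < 0.1). Ks and n = [bound compound]/[DNA phosphate] by non-linear least-squares Scatchard fitting.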

Nucleic Acid [21] = test: Binding affinity to calf thymus DNA assessed as hypochromic changes at 360 nm wavelength by UV-Vis spectrophotometric titrations; assay type: nucleic-acid assay; conditions: Bos taurus
In short: (§5)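 UV/Vis titration: aliquots of ct-DNA (concentration as phosphate) added to compound solution in sodium cacodylate buffer pH 7.0, I = 0.05 mol dm^-3, 1 cm quartz cuvettes. Hypochromism followed at band maxima. Compound absorbance linear up to 2.0 × 10^-5 mol dm^-3. Binding data fitted by the Scatchard equation.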

Nucleic Acid [22] = test: Binding affinity to calf thymus DNA assessed as hypochromic changes at 342 nm wavelength by UV-Vis spectrophotometric titrations; assay type: nucleic-acid assay; conditions: Bos taurus; in short: as §5
Nucleic Acid [23] = test: Binding affinity to calf thymus DNA assessed as hypochromic changes at 327 nm wavelength by UV-Vis spectrophotometric titrations; assay type: nucleic-acid assay; conditions: Bos taurus; in short: as §5
Nucleic Acid [24] = test: Binding affinity to calf thymus DNA assessed as appearance of weak, negative CD band at 325 nm wavelength by circular dichroism spectroscopy; assay type: nucleic-acid assay; conditions: Bos taurus; in short: as §4
Nucleic Acid [25] = test: Binding affinity to calf thymus DNA assessed as hypochromic changes at 330 nm wavelength by UV-Vis spectrophotometric titrations; assay type: nucleic-acid assay; conditions: Bos taurus; in short: as §5
Nucleic Acid [26] = test: Binding affinity to calf thymus DNA assessed as hypochromic changes at 343 nm wavelength by UV-Vis spectrophotometric titrations; assay type: nucleic-acid assay; conditions: Bos taurus; in short: as §5
Nucleic Acid [27] = test: Binding affinity to calf thymus DNA assessed as appearance of weak, negative induced CD band at > 300 nm wavelength by circular dichroism spectroscopy; assay type: nucleic-acid assay; conditions: Bos taurus; in short: as §4
Nucleic Acid [28] = test: Binding affinity to calf thymus DNA assessed as UV/Vis spectral change at compound to DNA ratio of 0.24 by UV/Vis titrations; conditions: Bos taurus
WI-38 [29] = test: Antiproliferative activity against human WI38 cells at 0.1 to 10 uM after 72 hrs by MTT assay; assay type: cell-based; conditions: wi-38, 72 h; in short: as §1
MIA PaCa-2 [30] = test: Antiproliferative activity against human MIAPaCa2 cells at 0.1 to 10 uM after 72 hrs by MTT assay; assay type: functional, cell-based; in short: as §1
SK-BR-3 [31] = test: Antiproliferative activity against human SKBR3 cells at 0.1 to 10 uM after 72 hrs by MTT assay; assay type: functional, cell-based; in short: as §1
SW-620 [32] = test: Antiproliferative activity against human SW620 cells at 0.1 to 10 uM after 72 hrs by MTT assay; assay type: functional, cell-based; in short: as §1
HEp-2 [33] = test: Antiproliferative activity against human Hep2 cells at 0.1 to 10 uM after 72 hrs by MTT assay; assay type: functional, cell-based; in short: as §1
MCF7 [34] = test: Antiproliferative activity against human MCF7 cells at 0.1 to 10 uM after 72 hrs by MTT assay; assay type: functional, cell-based; in short: as §1
HeLa [35] = test: Antiproliferative activity against human HeLa cells at 0.1 to 10 uM after 72 hrs by MTT assay; assay type: functional, cell-based; in short: as §1

Row | Compound | IC50 (WI-38 [1]) | IC50 (MIA PaCa-2 [2]) | IC50 (SW-620 [3]) | IC50 (HEp-2 [4]) | IC50 (SK-BR-3 [5]) | IC50 (MCF7 [6]) | IC50 (HeLa [7]) | Activity (WI-38 [8]) | Activity (SW-620 [9]) | Activity (MIA PaCa-2 [10]) | Activity (SK-BR-3 [11]) | Activity (HEp-2 [12]) | Activity (MCF7 [13]) | Activity (HeLa [14]) | ΔTm (Nucleic Acid [15]) | ΔTm (Nucleic Acid [16]) | ΔTm (Nucleic Acid [17]) | ΔTm (Nucleic Acid [18]) | other results
1 | N#Cc1ccc(/C=C/c2nc3ncc(Br)cc3[nH]2)cc1 | 6.76 µM | 8.17 µM | 7.11 µM | 5.69 µM | 4.31 µM | 7.82 µM | 2.88 µM | Toxic | Active | Active | Active | Active | Active | Active | – | – | – | – | –
2 | C[n+]1cccc2c1nc1ccc3ccccc3n12.[I-] | 6.27 µM | 8.56 µM | 14.8 µM | 13.2 µM | 3.51 µM | 7.56 µM | 7.52 µM | Toxic | Active | Active | Active | Active | Active | Active | 6.1 °C | 4.25 °C | 2.6 °C | 1.6 °C | Activity (Nucleic Acid [19]): Active; log Ks (Nucleic Acid [20]): 4.9; Activity (Nucleic Acid [21]): 38%; Activity (Nucleic Acid [22]): 37%; Activity (Nucleic Acid [23]): 28%; Activity (Nucleic Acid [24]): Active
3 | C(=C\c1nc2ncccc2[nH]1)/c1ccccc1 | 3.87 µM | 4.39 µM | 4.64 µM | 3.89 µM | 2.06 µM | 7.57 µM | 2.22 µM | Toxic | Active | Active | Active | Active | Active | Active | – | – | – | – | –
4 | Nc1ccc2c(ccc3nc4ncccc4n32)c1 | – | – | – | – | – | – | – | – | Active | Active | Active | Active | Active | Active | 1.3 °C | 0.2 °C | 1.4 °C | 0.7 °C | Activity (Nucleic Acid [25]): 26%; Activity (Nucleic Acid [26]): 18%; Activity (Nucleic Acid [27]): inactive; log Ks (Nucleic Acid [28]): 4.6
5 | Brc1cnc2nc3ccc4ccc(C5=NCCN5)cc4n3c2c1.Cl | 3.71 µM | 4.74 µM | 3.67 µM | 4.01 µM | 5.52 µM | 8.43 µM | 1.1 µM | Toxic | Active | Active | Active | Active | Active | Active | – | – | – | – | Activity (WI-38 [29]): Toxic; Activity (MIA PaCa-2 [30]): Active; Activity (SK-BR-3 [31]): Active; Activity (SW-620 [32]): Active; Activity (HEp-2 [33]): Active; Activity (MCF7 [34]): Active; Activity (HeLa [35]): Active
